Series [1] deals with T1, GABA-A receptor; alpha-1/beta-3/gamma-2 (Homo sapiens, UniProt P14867+P18507+P28472).
T1 sequence (P14867 whole entry): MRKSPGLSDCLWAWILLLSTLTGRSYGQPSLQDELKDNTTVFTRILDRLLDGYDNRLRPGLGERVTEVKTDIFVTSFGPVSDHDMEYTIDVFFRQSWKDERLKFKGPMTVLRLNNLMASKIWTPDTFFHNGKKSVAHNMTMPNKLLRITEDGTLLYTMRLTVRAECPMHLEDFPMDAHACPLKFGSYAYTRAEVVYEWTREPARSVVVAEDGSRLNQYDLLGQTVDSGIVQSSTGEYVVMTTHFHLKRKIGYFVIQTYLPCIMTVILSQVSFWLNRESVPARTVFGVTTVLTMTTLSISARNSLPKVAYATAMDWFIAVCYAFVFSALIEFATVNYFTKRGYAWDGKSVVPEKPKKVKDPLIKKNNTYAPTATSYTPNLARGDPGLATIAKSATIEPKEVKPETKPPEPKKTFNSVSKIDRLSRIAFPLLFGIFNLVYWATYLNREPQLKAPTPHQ
T1 sequence (P18507 whole entry): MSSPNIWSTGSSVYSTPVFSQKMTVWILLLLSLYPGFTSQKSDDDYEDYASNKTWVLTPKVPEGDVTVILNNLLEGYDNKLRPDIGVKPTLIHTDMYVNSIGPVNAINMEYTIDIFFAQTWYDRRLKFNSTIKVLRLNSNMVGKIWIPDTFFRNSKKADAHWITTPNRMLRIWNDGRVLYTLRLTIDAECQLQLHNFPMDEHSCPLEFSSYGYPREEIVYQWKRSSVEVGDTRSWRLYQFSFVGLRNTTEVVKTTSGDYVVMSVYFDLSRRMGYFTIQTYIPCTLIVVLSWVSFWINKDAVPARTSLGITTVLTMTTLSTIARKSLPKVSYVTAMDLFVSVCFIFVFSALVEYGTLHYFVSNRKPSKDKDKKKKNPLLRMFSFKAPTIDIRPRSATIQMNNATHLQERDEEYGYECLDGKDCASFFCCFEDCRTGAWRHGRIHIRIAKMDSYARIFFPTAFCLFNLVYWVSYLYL
T1 sequence (P28472 whole entry): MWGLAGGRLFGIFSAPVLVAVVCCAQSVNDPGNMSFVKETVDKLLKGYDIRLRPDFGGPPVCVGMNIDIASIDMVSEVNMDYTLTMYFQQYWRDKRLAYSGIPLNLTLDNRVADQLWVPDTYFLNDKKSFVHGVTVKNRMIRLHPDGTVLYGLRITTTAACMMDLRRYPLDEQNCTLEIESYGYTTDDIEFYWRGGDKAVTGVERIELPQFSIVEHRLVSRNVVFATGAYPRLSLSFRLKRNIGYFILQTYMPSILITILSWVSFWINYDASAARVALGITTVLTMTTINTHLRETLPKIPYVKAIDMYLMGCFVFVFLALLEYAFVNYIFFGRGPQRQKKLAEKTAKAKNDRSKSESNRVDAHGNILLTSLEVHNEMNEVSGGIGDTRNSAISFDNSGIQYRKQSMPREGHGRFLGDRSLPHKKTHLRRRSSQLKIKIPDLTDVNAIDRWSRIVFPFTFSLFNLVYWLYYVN
The experiment in a line: Inhibition of [3H]azietomidate labelling of GABAA alpha1beta3gamma2L (unknown origin) expressed in Xenopus laevis oocytes assessed as reduction in photoincorporation at M236 residues of alpha1 subunit measured after 30 mins in presence of GABA by liquid scintillation counting method. The format is cell-based, Oocyte.

The target in series [2] is T1, GABA-A receptor; alpha-1/beta-3/gamma-2. The experiment in a line: Inhibition of [3H]R-mTFD-MPAB labelling of GABAA alpha1beta3gamma2L (unknown origin) expressed in Xenopus laevis oocytes assessed as reduction in photoincorporation at M227 residues of beta3 subunit measured after 30 mins in presence of GABA by liquid scintillation counting method. The format is cell-based.

For series [3], the system named is Xenopus laevis. Briefly: Anesthetic activity in Xenopus laevis tadpoles assessed as increase in loss of righting reflex incubated for 30 to 60 mins. The format is functional, organism-based.
Series [4] has as its target T1, GABA-A receptor; alpha-1/beta-3/gamma-2. The experiment in a line: Positive allosteric modulation of GABAA alpha1beta3gamma2L in HEK cell plasma membrane assessed as increase in [3H]muscimol binding measured after 10 mins by liquid scintillation counting method. The format is cell membranes. The method in brief:
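HEK293 membranes (100 μg protein) from tetracycline-inducible cells expressing FLAG-tagged human receptors. Incubated 10 min with 2 nM [3H]muscimol (final) and modulator in 10 mM phosphate, 200 mM KCl, 1 mM EDTA, pH 7.4. Filtered on PEI-treated GF/B filters and washed twice with cold buffer. EC50 from fitting a logistic equation (Eqn 1) to pooled concentration-response points from independent experiments.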

A short description of series [5]: Toxicity in Xenopus laevis tadpoles.
The target of series [6] is T1, GABA-A receptor; alpha-1/beta-3/gamma-2. Briefly: Inhibition of [3H]pTFD-di-iPr-BnOH labelling of GABAA alpha1beta3gamma2L (unknown origin) expressed in Xenopus laevis oocytes assessed as reduction in photoincorporation at beta subunit measured after 30 mins in presence of GABA by liquid scintillation counting method. The format is cell-based.
Series [7] has the same target. Briefly: Positive allosteric modulation of GABAA alpha1beta3gamma2L (unknown origin) expressed in Xenopus laevis oocytes assessed as increase in GABA-induced current by two microelectrode voltage-clamp electrophysiology. The format is cell-based, Oocyte. The method in brief: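 Human subunit mRNA (0.5–1 ng, α:β:γ 1:1:5) injected into Xenopus oocytes, recorded about 24 h later. Two-electrode voltage clamp at −50 mV, room temperature, ND96 pH 7.6.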

Series [8] concerns the target T2, GABA-A receptor alpha-1/beta-3 (Homo sapiens, UniProt P14867+P28472).
T2 sequence (P14867 whole entry): T1 sequence (P14867 whole entry)
T2 sequence (P28472 whole entry): T1 sequence (P28472 whole entry)
Briefly: Positive allosteric modulation of GABAA alpha1beta3 in HEK cell plasma membrane assessed as increase in [3H]muscimol binding measured after 10 mins by liquid scintillation counting method. The format is cell membranes. The method in brief: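 Native membranes from tetracycline-inducible HEK293 cells expressing FLAG-tagged human receptors (100 μg protein), [3H]muscimol 2 nM final, plus modulator in 10 mM phosphate, 200 mM KCl, 1 mM EDTA, pH 7.4; 10 min incubation, filtration on PEI-treated GF/B filters, two cold washes. Concentration-response curves from independent experiments fitted to a Hill equation for EC50 and nH.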

Series [9] relates to Oocyte. Briefly: Positive allosteric modulation of GABAA alpha1beta3gamma2L S270I mutant (unknown origin) expressed in Xenopus laevis oocytes assessed as increase in GABA-induced current at 8 uM by two microelectrode voltage-clamp electrophysiology. The conditions noted are these: Homo sapiens. The format is cell-based.
Series [10] has as its system Oocyte. The experiment in a line: Positive allosteric modulation of GABAA alpha1beta3gamma2L I242W mutant (unknown origin) expressed in Xenopus laevis oocytes assessed as increase in GABA-induced current at 8 uM by two microelectrode voltage-clamp electrophysiology. The format is cell-based. The conditions noted are these: Homo sapiens, filed as positive allosteric modulator.

In series [11] the test system is Oocyte. Briefly: Positive allosteric modulation of GABAA alpha1beta3gamma2L M227W mutant (unknown origin) expressed in Xenopus laevis oocytes assessed as increase in GABA-induced current at 8 uM by two microelectrode voltage-clamp electrophysiology. The conditions noted are these: Homo sapiens, filed as positive allosteric modulator. The format is cell-based.
The test system of series [12] is Oocyte. The format is cell-based. The note with it: Homo sapiens, filed as positive allosteric modulator, dose 8.0 µM.
In series [13] the test system is Oocyte. Briefly: Positive allosteric modulation of GABAA alpha1beta3gamma2L S280W mutant (unknown origin) expressed in Xenopus laevis oocytes assessed as increase in GABA-induced current at 8 uM by two microelectrode voltage-clamp electrophysiology. The conditions noted are these: Homo sapiens. The format is cell-based.

One may read the IC50 as the concentration that inhibits the measured activity by half. Broadly, the EC50 is the concentration at which the effect is half-maximal. For orientation: LC50 means the concentration lethal to half of the exposed cells or organisms.

Structures are written as SMILES. Active and inactive are the calls of the source. The rule behind the calls is not given here.

`OCc1ccc(C2(C(F)(F)F)N=N2)cc1`: the IC50 came to 305 µM in series [1] and 465 µM in series [2]. The figures for the EC50 in series [3] and in [4] were 28 µM and 700 µM, respectively.

Compound `CC(C)c1cc(C2(C(F)(F)F)N=N2)cc(C(C)C)c1CO` registered a 50% lethal concentration (LC50) in series [5] of 3.6 µM. The IC50 in series [1] was 460 µM; in [6] it was 18 µM; in series [2] it was 26 µM. For the same compound, the EC50 in series [7] was 10 µM; in [8], 2.9 µM; in series [3], 2.5 µM; in series [4] it was 7.4 µM.

Turning to `C=CCC1(c2cccc(C3(C(F)(F)F)N=N3)c2)C(=O)NC(=O)N(C)C1=O` (stereo not drawn), the outcome in series [9] and in series [13] was inactive. For the same compound, the result in series [10], in series [11] and in series [12] was Active.

For the compound `CC(C)c1cccc(C(C)C)c1CO`, the IC50 in [1] was determined as 92 µM; in [2] it was 243 µM. Further, the results for the half-maximal effective concentration (EC50) in [3] and in series [4] were 16 µM and 40 µM, respectively.

On to `OCc1ccccc1` [BENZYL ALCOHOL], for which the results for the concentration for a half-maximal effect (EC50) in series [3] and in [4] were 2000 µM and more than 50000 µM, respectively.

As for `CC(C)c1cccc(C(C)C)c1O` [PROPOFOL], the values for the half-maximal inhibitory concentration (IC50) in series [1], in [6] and in [2] were 8 µM, 32 µM and 44 µM, respectively. In addition, the 50% effective concentration (EC50) turned out to be 0.63 µM in [3] and 5.4 µM in series [4].

For the origin of these results see ChEMBL document CHEMBL4680248 (Eur J Med Chem, 2020).
